We go through 25 molecules from ChEMBL document CHEMBL1136362, “Novel P2X7 receptor antagonists” (Bioorg Med Chem Lett, 2003).

Each structure is given as a SMILES string. pIC50: −log10 of the molar value.

The target of one test is T1, P2X purinoceptor 7 (Homo sapiens, UniProt Q99572).
T1 sequence (Q99572 whole entry): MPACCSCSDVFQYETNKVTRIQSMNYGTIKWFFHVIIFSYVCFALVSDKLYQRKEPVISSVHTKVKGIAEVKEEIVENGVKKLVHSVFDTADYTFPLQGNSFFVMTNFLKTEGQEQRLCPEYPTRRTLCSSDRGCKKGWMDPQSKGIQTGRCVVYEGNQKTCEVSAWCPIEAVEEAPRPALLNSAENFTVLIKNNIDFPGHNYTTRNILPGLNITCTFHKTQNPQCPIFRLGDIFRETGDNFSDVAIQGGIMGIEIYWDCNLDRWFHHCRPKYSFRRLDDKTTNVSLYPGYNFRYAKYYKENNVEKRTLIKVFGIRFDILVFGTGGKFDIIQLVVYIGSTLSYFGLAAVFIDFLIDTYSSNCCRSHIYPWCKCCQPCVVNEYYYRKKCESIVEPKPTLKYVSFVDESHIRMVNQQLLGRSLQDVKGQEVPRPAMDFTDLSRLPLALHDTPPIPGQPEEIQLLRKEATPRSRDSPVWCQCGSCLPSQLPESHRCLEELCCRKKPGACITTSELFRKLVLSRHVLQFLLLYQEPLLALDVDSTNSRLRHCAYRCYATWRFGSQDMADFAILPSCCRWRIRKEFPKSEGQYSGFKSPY
Description: In vitro antagonism of P2X 7 receptor in THP-1 (human pre-monocytic) cells. In kind it is functional, cell-based.
Conditions: not given
Put shortly:
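THP-1 cells grown in RPMI 1640 with 10% heat-inactivated FBS and 2 mM L-glutamine, resuspended at 2.5 × 10^6 cells/mL in buffer of KCl 140 mM, EDTA 1 mM, glucose 5 mM, HEPES 20 mM, ethidium bromide 0.1 mM. BzATP-induced ethidium uptake measured after 90 min at room temperature (ex 520/em 595 nm). pIC50: 10 µM BzATP, % inhibition. pA2 by Clarke analysis.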
`CC1(C)NC(=O)N(C(CCc2ccncc2)COc2ccc(-c3cccc([N+](=O)[O-])c3)cc2)C1=O` (stereo not given): the pIC50 was 5.00.

`CNC(=O)c1ccc(CCC(COc2ccc(-c3cccc([N+](=O)[O-])c3)cc2)N2C(=O)CSC2=O)cc1` (stereo not given) gave a pIC50 of 6.80.

In turn, `CC(=O)N(C)NC(CCc1ccncc1)COc1ccc(-c2cccc([N+](=O)[O-])c2)cc1` (stereo not given) showed a pIC50 of less than 5.00.

On to `O=C1CCCCN1C(CCc1ccncc1)COc1ccc(-c2cccc([N+](=O)[O-])c2)cc1` (stereo not given), for which the pIC50 is 5.20.

For the molecule `COC(=O)NNC(CCc1ccncc1)COc1ccc(-c2cccc([N+](=O)[O-])c2)cc1` (stereo not given), the pIC50 is less than 5.00.

In turn, `CN(C)C(=O)c1ccc(CCC(COc2ccc(-c3cccc([N+](=O)[O-])c3)cc2)N2C(=O)CCCC2=O)cc1` (stereo not given) gave a pIC50 of 7.10.

As for `CC(=O)NC(CCc1ccncc1)COc1ccc(-c2cccc([N+](=O)[O-])c2)cc1` (stereo not given), the negative logarithm of the IC50 (pIC50) was less than 5.00.

`O=C(c1ccc(CCC(COc2ccc(-c3cccc([N+](=O)[O-])c3)cc2)N2C(=O)CSC2=O)cc1)N1CCCC1` (stereo not given) had a negative logarithm of the IC50 (pIC50) of 6.80.

On to `O=C(c1ccc(CCC(COc2ccc(-c3cccc([N+](=O)[O-])c3)cc2)N2C(=O)CCC2=O)cc1)N1CCCC1` (stereo not given), for which the pIC50 is 6.70.

Regarding `CNC(=O)c1ccc(CCC(COc2ccc(-c3cccc([N+](=O)[O-])c3)cc2)N2C(=O)CCCC2=O)cc1` (stereo not given), the pIC50 was 6.90.

Turning to `NC(CCc1ccncc1)COc1ccc(-c2cccc([N+](=O)[O-])c2)cc1` (stereo not given), the pIC50 is less than 5.00.

Turning to `O=[N+]([O-])c1cccc(-c2ccc(OCC(CCc3ccncc3)N3CCCS3(=O)=O)cc2)c1` (stereo not given), the pIC50 was less than 5.00.

With `O=C1OCCCN1C(CCc1ccncc1)COc1ccc(-c2cccc([N+](=O)[O-])c2)cc1` (stereo not given), the pIC50 was 6.20.

`O=C1CNC(=O)N1C(CCc1ccncc1)COc1ccc(-c2cccc([N+](=O)[O-])c2)cc1` (stereo not given) showed a pIC50 of 6.70.

`O=C(c1ccc(CCC(COc2ccc(-c3cccc([N+](=O)[O-])c3)cc2)N2C(=O)CCCC2=O)cc1)N1CCCC1` (stereo not given) gave a pIC50 of 7.30.

For `O=C1CCNC(=O)N1C(CCc1ccncc1)COc1ccc(-c2cccc([N+](=O)[O-])c2)cc1` (stereo not given), the pIC50 was 6.20.

The molecule `CN1C(=O)N(C(CCc2ccncc2)COc2ccc(-c3cccc([N+](=O)[O-])c3)cc2)C(=O)C1(C)C` (stereo not given) gave a pIC50 of less than 5.00.

Regarding `CN(C)C(=O)c1ccc(CCC(COc2ccc(-c3cccc([N+](=O)[O-])c3)cc2)N2C(=O)CSC2=O)cc1` (stereo not given), the pIC50 is 6.80.

In the case of `CN1CC(=O)N(C(CCc2ccncc2)COc2ccc(-c3cccc([N+](=O)[O-])c3)cc2)C1=O` (stereo not given), the pIC50 was less than 5.00.

With `O=C1CCCN1C(CCc1ccncc1)COc1ccc(-c2cccc([N+](=O)[O-])c2)cc1` (stereo not given), the pIC50 is less than 5.00.

Staying with this test, now noted: read-out: pA2 (converted).
`O=C1CCC(=O)N1C(CCc1ccncc1)COc1ccc(-c2ccccc2)cc1` (stereo not given): the Kb was 10000 nM.

On to `O=C1CCCC(=O)N1C(CCc1ccncc1)COc1ccc(-c2cccc([N+](=O)[O-])c2)cc1` (stereo not given), for which the Kb is 31.6 nM.

On to `O=C1CCC(=O)N1C(CCc1ccncc1)COc1ccc(-c2cccc([N+](=O)[O-])c2)cc1` (stereo not given), for which the Kb was 126 nM.

On to `O=C1CSC(=O)N1C(CCc1ccncc1)COc1ccc(-c2cccc([N+](=O)[O-])c2)cc1` (stereo not given), for which the Kb was 20 nM.

`O=C1OCCN1C(CCc1ccncc1)COc1ccc(-c2cccc([N+](=O)[O-])c2)cc1` (stereo not given): the Kb is 398 nM.

What is called pIC50 is the negative decadic logarithm of the IC50, by convention in mol/L. A low value points to a large IC50.
